Activity calls are given as the source filed them.
Assays:
[1] = target: Tyrosine-protein kinase receptor Tie-1 (Homo sapiens) (UniProt P35590); test: Binding affinity to wild-type human partial length TIE1 (T819 to A1138 residues) expressed in bacterial expression system assessed as remaining unbound target protein level at 1000 nM by Kinomescan method relative to control
MV4-11 [2] = test: Antitumor activity against human MV4-11 cells xenografted in nu/nu mouse assessed as tumor growth inhibition at 20 to 30 mg/kg, po administered via gavage for 21 days measured on day 21 post last dose; assay type: functional, organism-based
Procedure, shortened: (§1)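 Female nu/nu mice, five weeks old, implanted subcutaneously in the right flank with 5 million MV4-11 cells in PBS/Matrigel 1:1. Daily oral gavage in 0.5% methylcellulose/0.4% Tween80 started at tumor volume 200–400 mm³, 10, 20 or 30 mg/kg/day or vehicle, 5 mice per group. Tumor volume (W²×L)/2 and body weight measured daily; mean ± SEM.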

[3] = target: Serine/threonine-protein kinase D3 (Homo sapiens) (UniProt O94806); test: Binding affinity to wild-type human partial length PRKD3 (S543 to E863 residues) expressed in bacterial expression system assessed as remaining unbound target protein level at 1000 nM by Kinomescan method relative to control
Sequence of Serine/threonine-protein kinase D3 (Homo sapiens) (O94806 whole entry, the tested form may be a part): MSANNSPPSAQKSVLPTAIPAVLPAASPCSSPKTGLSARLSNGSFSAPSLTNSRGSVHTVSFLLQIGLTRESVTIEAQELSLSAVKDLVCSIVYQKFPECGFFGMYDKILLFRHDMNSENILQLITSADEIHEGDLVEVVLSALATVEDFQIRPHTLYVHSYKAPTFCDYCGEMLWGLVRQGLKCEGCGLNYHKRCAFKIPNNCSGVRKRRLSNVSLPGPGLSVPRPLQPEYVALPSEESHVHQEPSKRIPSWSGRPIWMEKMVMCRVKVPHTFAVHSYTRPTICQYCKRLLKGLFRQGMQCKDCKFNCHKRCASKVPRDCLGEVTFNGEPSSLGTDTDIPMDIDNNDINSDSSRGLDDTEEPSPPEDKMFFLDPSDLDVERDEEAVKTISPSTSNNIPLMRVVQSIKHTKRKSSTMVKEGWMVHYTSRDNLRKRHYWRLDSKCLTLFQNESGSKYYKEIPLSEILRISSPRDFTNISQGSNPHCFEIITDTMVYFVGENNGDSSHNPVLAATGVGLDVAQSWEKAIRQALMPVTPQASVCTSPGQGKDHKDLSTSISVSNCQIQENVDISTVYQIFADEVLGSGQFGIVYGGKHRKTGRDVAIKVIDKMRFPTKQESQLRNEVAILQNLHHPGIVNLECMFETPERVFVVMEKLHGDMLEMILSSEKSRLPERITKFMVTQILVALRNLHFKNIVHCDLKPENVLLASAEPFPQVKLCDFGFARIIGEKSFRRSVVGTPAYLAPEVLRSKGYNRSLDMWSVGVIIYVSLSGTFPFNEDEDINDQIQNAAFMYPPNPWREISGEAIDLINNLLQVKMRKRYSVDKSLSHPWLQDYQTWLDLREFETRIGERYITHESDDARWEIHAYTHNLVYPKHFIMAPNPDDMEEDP

[4] = tested on: Tyrosine-protein kinase ABL1 (Homo sapiens), P00519 [M351T]; test: Binding affinity to human phosphorylated ABL1 M351T mutant (S229 to K512 residues) expressed in mammalian expression system assessed as remaining unbound target protein level at 1000 nM by Kinomescan method relative to control
Procedure, shortened: (§2)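 Single-point competition binding screen across a panel of 468 kinases and mutants, with the inhibitor at 1 μM. Binding is read out as percent of a DMSO control, and targets below 1 percent control were classed as strong binders.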

[5] = target: Aurora kinase C (Homo sapiens) (UniProt Q9UQB9); test: Binding affinity to wild-type human full length AURKC (M1 to S275 residues) expressed in bacterial expression system assessed as remaining unbound target protein level at 1000 nM by Kinomescan method relative to control; procedure, shortened: as §2
[6] = target: Activin receptor type-1B (Homo sapiens) (UniProt P36896); test: Binding affinity to wild-type human ACVR1B (S187 to I505 residues) expressed in bacterial expression system assessed as remaining unbound target protein level at 1000 nM by Kinomescan method relative to control; procedure, shortened: as §2
Sequence of Activin receptor type-1B (Homo sapiens) (P36896 whole entry, the tested form may be a part): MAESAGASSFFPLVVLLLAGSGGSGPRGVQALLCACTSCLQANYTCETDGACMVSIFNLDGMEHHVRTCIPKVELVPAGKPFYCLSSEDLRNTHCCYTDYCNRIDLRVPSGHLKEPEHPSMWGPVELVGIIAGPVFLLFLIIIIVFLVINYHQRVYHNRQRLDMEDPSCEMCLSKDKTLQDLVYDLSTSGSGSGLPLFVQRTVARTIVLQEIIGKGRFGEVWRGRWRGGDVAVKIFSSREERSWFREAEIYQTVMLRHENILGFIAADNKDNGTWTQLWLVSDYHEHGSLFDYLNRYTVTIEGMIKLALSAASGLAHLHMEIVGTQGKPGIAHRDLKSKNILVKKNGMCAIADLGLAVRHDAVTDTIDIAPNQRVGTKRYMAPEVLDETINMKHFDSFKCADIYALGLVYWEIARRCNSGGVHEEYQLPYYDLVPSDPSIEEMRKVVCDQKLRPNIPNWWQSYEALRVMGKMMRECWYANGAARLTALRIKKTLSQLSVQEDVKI

[7] = tested on: Leucine-rich repeat serine/threonine-protein kinase 2 (Homo sapiens), Q5S007 [G2019S]; test: Binding affinity to human partial length LRRK2 G2019S mutant (H970 to E2527 residues) expressed in mammalian expression system assessed as remaining unbound target protein level at 1000 nM by Kinomescan method relative to control
Procedure, shortened: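 KINOMEscan competition-binding profiling across the panel of 468 kinases and mutants, with inhibitor tested at 1 μM. Binding is expressed as percent of control, with DMSO as the reference control.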

[8] = target: Cytoplasmic tyrosine-protein kinase BMX (Homo sapiens) (UniProt P51813); test: Binding affinity to wild-type human full length BMX (M1 to H675 residues) expressed in bacterial expression system assessed as remaining unbound target protein level at 1000 nM by Kinomescan method relative to control; procedure, shortened: as §2
Sequence of Cytoplasmic tyrosine-protein kinase BMX (Homo sapiens) (P51813 whole entry, the tested form may be a part, canonical isoform): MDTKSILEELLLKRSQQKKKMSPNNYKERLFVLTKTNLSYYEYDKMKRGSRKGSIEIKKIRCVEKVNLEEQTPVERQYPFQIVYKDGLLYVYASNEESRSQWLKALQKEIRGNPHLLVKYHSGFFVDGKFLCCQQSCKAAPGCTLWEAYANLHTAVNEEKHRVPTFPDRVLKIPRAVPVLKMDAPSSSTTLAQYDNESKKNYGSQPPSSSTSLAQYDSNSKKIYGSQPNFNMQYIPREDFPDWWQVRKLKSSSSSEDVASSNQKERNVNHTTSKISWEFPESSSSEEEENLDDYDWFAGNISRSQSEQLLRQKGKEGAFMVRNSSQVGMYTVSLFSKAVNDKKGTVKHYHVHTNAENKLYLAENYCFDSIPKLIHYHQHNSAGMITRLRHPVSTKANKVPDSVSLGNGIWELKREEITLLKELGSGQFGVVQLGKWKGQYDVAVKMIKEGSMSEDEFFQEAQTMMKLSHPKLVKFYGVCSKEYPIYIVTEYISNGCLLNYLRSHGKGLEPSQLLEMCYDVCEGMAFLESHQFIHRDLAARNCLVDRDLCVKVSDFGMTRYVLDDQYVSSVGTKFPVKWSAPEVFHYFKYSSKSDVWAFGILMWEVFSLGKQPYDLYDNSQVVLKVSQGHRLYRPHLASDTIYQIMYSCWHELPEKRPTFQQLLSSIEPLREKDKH

[9] = target: Casein kinase I isoform gamma-2 (Homo sapiens) (UniProt P78368); test: Binding affinity to wild-type human full length CSNK1G2 (M1 to K415 residues) expressed in bacterial expression system assessed as remaining unbound target protein level at 1000 nM by Kinomescan method relative to control
Procedure, shortened: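 KINOMEscan competitive binding profile at 1 μM inhibitor. Remaining target binding reported as percent of DMSO control.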

[10] = target: TRAF2 and NCK-interacting protein kinase (Homo sapiens) (UniProt Q9UKE5); test: Binding affinity to wild-type human partial length TNIK (D4 to K311 residues) expressed in bacterial expression system assessed as remaining unbound target protein level at 1000 nM by Kinomescan method relative to control
[11] = target: Tyrosine-protein kinase Yes (Homo sapiens) (UniProt P07947); test: Binding affinity to wild-type human partial length YES (T257 to L543 residues) expressed in bacterial expression system assessed as remaining unbound target protein level at 1000 nM by Kinomescan method relative to control
Sequence of Tyrosine-protein kinase Yes (Homo sapiens) (P07947 2-543 limits assumed): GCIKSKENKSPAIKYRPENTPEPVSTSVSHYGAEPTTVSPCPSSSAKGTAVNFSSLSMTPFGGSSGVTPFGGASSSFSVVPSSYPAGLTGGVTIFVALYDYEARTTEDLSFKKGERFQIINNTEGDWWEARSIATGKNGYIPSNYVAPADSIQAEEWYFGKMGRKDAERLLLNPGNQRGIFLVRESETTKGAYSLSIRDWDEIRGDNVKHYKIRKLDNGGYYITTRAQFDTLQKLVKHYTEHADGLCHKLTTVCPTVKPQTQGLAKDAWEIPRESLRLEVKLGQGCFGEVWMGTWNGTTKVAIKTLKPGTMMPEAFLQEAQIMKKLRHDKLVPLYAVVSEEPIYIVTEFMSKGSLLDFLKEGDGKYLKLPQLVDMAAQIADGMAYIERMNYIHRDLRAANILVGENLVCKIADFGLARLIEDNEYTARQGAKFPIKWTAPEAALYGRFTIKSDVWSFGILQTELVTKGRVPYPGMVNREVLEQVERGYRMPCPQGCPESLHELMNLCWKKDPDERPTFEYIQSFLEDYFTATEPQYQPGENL

[12] = tested on: Tyrosine-protein kinase ABL1 (Homo sapiens), P00519 [H396P]; test: Binding affinity to human phosphorylated ABL1 H396P mutant (S229 to K512 residues) expressed in mammalian expression system assessed as remaining unbound target protein level at 1000 nM by Kinomescan method relative to control; procedure, shortened: as §2
[13] = target: NT-3 growth factor receptor (Homo sapiens) (UniProt Q16288); test: Binding affinity to wild-type human partial length TRKC (Q531 to G825 residues) expressed in mammalian expression system assessed as remaining unbound target protein level at 1000 nM by Kinomescan method relative to control
[14] = target: Phosphatidylinositol 4,5-bisphosphate 3-kinase catalytic subunit beta isoform (Homo sapiens) (UniProt P42338); test: Binding affinity to wild-type human partial length PIK3CB (P118 to S1070 residues) expressed in mammalian expression system assessed as remaining unbound target protein level at 1000 nM by Kinomescan method relative to control
Sequence of Phosphatidylinositol 4,5-bisphosphate 3-kinase catalytic subunit beta isoform (Homo sapiens) (P42338 whole entry, looked up, the tested form may be a part, canonical isoform): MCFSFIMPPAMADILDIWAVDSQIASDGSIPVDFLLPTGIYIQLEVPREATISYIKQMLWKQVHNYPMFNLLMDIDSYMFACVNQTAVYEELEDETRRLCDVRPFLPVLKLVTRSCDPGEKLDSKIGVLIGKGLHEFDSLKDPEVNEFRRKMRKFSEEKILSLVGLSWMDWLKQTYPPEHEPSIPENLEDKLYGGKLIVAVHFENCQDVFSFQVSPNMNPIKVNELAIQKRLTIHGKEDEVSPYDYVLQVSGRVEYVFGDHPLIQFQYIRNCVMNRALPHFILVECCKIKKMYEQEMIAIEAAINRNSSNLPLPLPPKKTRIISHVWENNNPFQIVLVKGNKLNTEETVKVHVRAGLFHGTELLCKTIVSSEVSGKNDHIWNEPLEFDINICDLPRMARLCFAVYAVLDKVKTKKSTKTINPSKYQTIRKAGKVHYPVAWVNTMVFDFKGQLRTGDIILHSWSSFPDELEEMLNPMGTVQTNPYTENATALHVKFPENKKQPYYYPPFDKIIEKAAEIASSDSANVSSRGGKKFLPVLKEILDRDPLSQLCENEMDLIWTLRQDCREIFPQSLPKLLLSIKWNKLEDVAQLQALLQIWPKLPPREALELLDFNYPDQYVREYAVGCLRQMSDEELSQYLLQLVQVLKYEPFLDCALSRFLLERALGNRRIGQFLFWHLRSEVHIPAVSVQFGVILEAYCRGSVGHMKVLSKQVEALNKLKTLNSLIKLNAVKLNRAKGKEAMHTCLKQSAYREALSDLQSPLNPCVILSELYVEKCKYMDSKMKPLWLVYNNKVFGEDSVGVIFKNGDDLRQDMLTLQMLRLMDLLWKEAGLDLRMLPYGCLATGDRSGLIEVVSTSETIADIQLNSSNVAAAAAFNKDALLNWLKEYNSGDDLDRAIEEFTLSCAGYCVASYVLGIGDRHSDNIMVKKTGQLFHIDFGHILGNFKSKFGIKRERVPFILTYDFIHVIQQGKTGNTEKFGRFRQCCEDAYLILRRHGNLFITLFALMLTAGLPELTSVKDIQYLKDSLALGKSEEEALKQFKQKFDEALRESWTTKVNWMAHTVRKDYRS

MV4-11 [15] = test: Antitumor activity against human MV4-11 cells xenografted in nu/nu mouse assessed as tumor growth inhibition at 10 mg/kg, po administered via gavage for 21 days measured on day 21 post last dose; assay type: functional, organism-based; procedure, shortened: as §1
[16] = target: Vascular endothelial growth factor receptor 1 (Homo sapiens) (UniProt P17948); test: Binding affinity to wild-type human partial length FLT1 (R781 to F1239 residues) expressed in bacterial expression system assessed as remaining unbound target protein level at 1000 nM by Kinomescan method relative to control
[17] = target: Mitogen-activated protein kinase kinase kinase 7 (Homo sapiens) (UniProt O43318); test: Binding affinity to wild-type human partial length TAK1 (M1 to Q303 residues) expressed in mammalian expression system assessed as remaining unbound target protein level at 1000 nM by Kinomescan method relative to control
[18] = Cmax in beagle dog at 2 mg/kg, iv by LC-MS/MS analysis; assay type: ADME, organism-based, Canis lupus familiaris; set-up: dose 2 mg/kg, route intravenous; conditions: in vivo
HL-60 = test: Antiproliferative activity against human HL60 cells after 72 hrs by Celltiter-Glo assay; assay type: functional; conditions: HL-60, 72 h
Procedure, shortened: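 Cells seeded at 3000/well in 96-well plates, exposed to serially diluted compound for 72 h at 37 °C, 5% CO2. Viability read by CellTiter-Glo luminescence and normalized to DMSO control. GI50 derived from curve fit, mean of three independent measurements. Culture media: DMEM/10% FBS for adherent lines; IMDM for MV4-11 and MEC-1/2; RPMI 1640 for suspension lines and CHL.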

[19] = target: Serine/threonine-protein kinase BRSK1 (Homo sapiens) (UniProt Q8TDC3); test: Binding affinity to wild-type human partial length BRSK1 (M1 to E754 residues) expressed in bacterial expression system assessed as remaining unbound target protein level at 1000 nM by Kinomescan method relative to control
Procedure, shortened: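 Profiled in a KINOMEscan binding panel with the inhibitor at a single concentration of 1 μM. Binding to each kinase was read out as percent of control, relative to a DMSO control. Strong binders were defined as those with a percent control value below 1.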

Sequence of Tyrosine-protein kinase receptor Tie-1 (Homo sapiens) (P35590 whole entry, the tested form may be a part): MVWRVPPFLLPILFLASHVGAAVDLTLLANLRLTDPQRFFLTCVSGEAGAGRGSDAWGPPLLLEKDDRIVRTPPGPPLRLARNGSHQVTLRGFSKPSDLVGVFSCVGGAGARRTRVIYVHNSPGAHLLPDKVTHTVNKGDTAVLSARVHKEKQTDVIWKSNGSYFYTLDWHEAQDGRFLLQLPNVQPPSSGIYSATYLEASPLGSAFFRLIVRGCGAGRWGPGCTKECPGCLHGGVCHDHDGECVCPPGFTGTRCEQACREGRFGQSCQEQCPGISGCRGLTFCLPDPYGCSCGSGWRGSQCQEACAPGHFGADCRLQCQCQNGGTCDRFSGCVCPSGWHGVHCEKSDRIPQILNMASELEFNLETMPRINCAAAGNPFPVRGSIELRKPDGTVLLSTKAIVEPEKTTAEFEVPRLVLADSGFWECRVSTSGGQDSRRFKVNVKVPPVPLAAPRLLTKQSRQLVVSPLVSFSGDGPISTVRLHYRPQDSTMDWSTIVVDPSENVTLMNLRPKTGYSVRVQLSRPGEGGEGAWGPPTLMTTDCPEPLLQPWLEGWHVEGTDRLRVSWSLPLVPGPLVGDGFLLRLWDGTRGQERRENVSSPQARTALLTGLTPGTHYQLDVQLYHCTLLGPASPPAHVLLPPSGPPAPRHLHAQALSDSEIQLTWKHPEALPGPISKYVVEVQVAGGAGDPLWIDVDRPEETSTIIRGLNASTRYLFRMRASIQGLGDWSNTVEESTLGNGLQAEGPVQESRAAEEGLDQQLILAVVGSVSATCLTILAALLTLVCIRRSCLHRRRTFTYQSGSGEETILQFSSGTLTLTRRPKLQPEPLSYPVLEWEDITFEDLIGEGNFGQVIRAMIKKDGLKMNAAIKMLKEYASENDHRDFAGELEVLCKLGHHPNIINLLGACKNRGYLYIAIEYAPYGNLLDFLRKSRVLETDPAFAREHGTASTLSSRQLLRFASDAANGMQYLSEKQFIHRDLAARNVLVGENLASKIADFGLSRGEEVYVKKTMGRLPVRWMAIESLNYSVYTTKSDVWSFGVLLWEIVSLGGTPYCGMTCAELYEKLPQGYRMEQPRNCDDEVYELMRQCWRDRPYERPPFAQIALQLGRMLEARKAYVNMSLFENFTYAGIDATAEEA

## COCCN[C@H]1CC[C@H](Nc2cc(-c3csc(NCC4(C#N)CCOCC4)n3)c(Cl)cn2)CC1
[1]
  Activity: 80%
MV4-11 [2]
  TGI: Active
[3]
  Activity: 89%
[4]
  Activity: 100%
[5]
  Activity: 100%
[6]
  Activity: 92%
[7]
  Activity: 94%
[8]
  Activity: 92%
[9]
  Activity: 73%
[10]
  Activity: 64%
[11]
  Activity: 97%
[12]
  Activity: 95%
[13]
  Activity: 89%
[14]
  Activity: 100%
MV4-11 [15]
  TGI: inactive
[16]
  Activity: 98%
[17]
  Activity: 100%
[18]
  Cmax: 414 ng/mL
HL-60
  GI50: 56 nM
[19]
  Activity: 85%

— ChEMBL document CHEMBL4261600 (Eur J Med Chem, 2018)
